Assay results from different studies.
Read-out: ABTS scavenging

CCCCCCCCOc1ccc(NC(=O)Cc2c[nH]c3ccccc23)cc1 — IC50: 1800 nM
O=c1oc2c(O)c(O)cc3c(=O)oc4c(O)c(O)cc1c4c23 — IC50 (absorbance): 5760 nM
COc1ccc(-c2nc3cc(C)c(C)cc3[nH]2)cc1OCc1ccccc1 — IC50 (absorbance): 1830 nM
O=c1c(O[C@@H]2O[C@H](CO)[C@@H](O)[C@H](O)[C@H]2O)c(-c2ccc(O)cc2)oc2cc(O[C@@H]3O[C@H](CO)[C@@H](O)[C@H](O)[C@H]3O)cc(O)c12 — IC50 (absorbance): 30600 nM
Cc1ccc(NC(=O)Cc2c[nH]c3ccccc23)c(C)c1 — IC50: 1900 nM
COC(=O)c1cc(O)c(O)c(O)c1 — IC50 (absorbance): 14200 nM
Fc1ccc2[nH]c(-c3cccc(OCc4ccccc4)c3)nc2c1 — IC50 (absorbance): 1850 nM
CCCCOc1ccc(NC(=O)Cc2c[nH]c3ccccc23)cc1 — IC50: 1780 nM
Clc1ccc2[nH]c(-c3ccccc3OCc3ccccc3)nc2c1 — IC50 (absorbance): 1780 nM
CCOC(=O)c1cc(O)c(O)c(O)c1 — IC50 (absorbance): 17700 nM
COc1ccc(-c2nc3cc(F)ccc3[nH]2)cc1OCc1ccccc1 — IC50 (absorbance): 1720 nM
O=C(Cc1c[nH]c2ccccc12)Nc1ccc(Br)cc1 — IC50: 580 nM
Cc1c(C)c2c(c(C)c1O)CC[C@@](C)(CCC[C@H](C)CCC[C@H](C)CCCC(C)C)O2 — IC50: 8.37 µg/mL
COc1ccc(-c2nc3ccccc3[nH]2)cc1OCc1ccccc1 — IC50 (absorbance): 1760 nM
O=C(Cc1c[nH]c2ccccc12)Nc1cccc(I)c1 — IC50: 1150 nM
